From PubChem BioAssay
The list is not random: actives were taken first. Their share in the collection is about 3.8%.
V-ATPase pH – regulators of yeast V-ATPase proton transport. S. cerevisiae, pHLuorin cytosolic pH fluorescence. response, % at 10 µM. actives 0.37% (n = 350,000). AID 504577; in the data active means response mostly above about 7.3%, no sharp cut-off; inactive means mostly below about 5.4%; further: actives read high
Exocytosis inh – lytic granule exocytosis inhibition; AID 651702; inhibition, % at 10 µM; actives 0.66% (n = 360,000); TALL-104 LAMP-1 surface exposure, flow cytometry; cells stimulated with thapsigargin and PMA;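 active means inhibition above about 55%, limit read from the data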
rCAG RNA binder – r(CAG) repeat RNA binding. actives 1.3% (n = 370,000). TO-PRO-1 dye displacement fluorescence. inhibition, % at 3 µM. AID 651821;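 active means inhibition above the plate cutoff, the mean of all test compounds on that plate plus 3 SD, cut at about 35% in these data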;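 further: 0% = DMSO alone and 100% = 100 µM mitoxantrone as full dye displacement; higher means more dye released from RNA so lower well fluorescence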
Beta2AR agonist – human beta-2 adrenergic receptor agonism by FAP. P07550. Am2.2-beta2AR cells, FAP receptor internalization, flow cytometry. response, % (test concentration not listed). actives 0.43% (n = 340,000);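 active means response above a set limit, near 3 SD of response in nonfluorescent compounds, cut at about 42% in these data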
Target sequence (P07550 whole entry, looked up): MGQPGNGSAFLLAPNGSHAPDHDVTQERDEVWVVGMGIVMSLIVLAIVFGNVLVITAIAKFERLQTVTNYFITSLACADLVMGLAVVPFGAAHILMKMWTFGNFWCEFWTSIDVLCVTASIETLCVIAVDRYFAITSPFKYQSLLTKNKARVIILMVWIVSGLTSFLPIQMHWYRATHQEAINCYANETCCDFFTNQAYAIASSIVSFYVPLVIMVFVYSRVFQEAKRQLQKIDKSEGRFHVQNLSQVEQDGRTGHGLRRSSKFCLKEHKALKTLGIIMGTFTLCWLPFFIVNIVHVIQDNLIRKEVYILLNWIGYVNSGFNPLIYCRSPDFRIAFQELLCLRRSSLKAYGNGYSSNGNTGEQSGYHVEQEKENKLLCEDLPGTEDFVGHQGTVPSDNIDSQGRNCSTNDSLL
MPTP block – blocks calcium-induced mitochondrial swelling; isolated mouse mitochondria, Ca2+ swelling absorbance, 30 min; inhibition, % at 10 µM; actives 1.4% (n = 360,000); AID 602449;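 active means inhibition of 50% or more, scaled per plate between neutral and stimulator controls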;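 further: 0% = DMSO wells given calcium and 100% = 1 mM EGTA wells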
T cell modulator – T cell immune modulators affecting CD8 T cell-vesicle binding. response (vesicle binding), % at 7 µM. 2C CD8+ T cell-vesicle binding, flow cytometry; hits give low values. actives 0.068% (n = 330,000);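 active means response, share of CD8 T cells binding vesicles, and their 90th percentile fluorescence all below set limits, cut at about 80% in these data, passing the limit was not always enough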;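 further: values below 100% mean blocked vesicle binding to the CD8+ T cells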
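Material: murine 2C transgenic CD8+ T lymphocytes / Also added: QL9-peptide-loaded Drosophila micro-vesicles bearing Ld, ICAM-1 and B7-1 / Schedule: binding step 1.5 h, 37 °C, antibody labelling 20 min, ice / Signal: flow cytometry, PE anti-B7-1 (FL2) versus Alexa647 anti-CD8 (FL8), PFA-fixed / Evaluation: percent CD8+ FL2 mean versus row control / Benchmarks: naked versus QL9-loaded vesicles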
Rh123 counter – mitochondrial membrane potential, counter-screen | shares compounds with MPTP block | isolated mitochondria, Rhodamine 123 fluorescence | inhibition, % at 10 µM | actives 78% (n = 5,000) | AID 624504; in the data active means inhibition above about 22%;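 further: 0% = DMSO vehicle and 100% = positive control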
MPTP abs DR – MPTP inhibition, dose response swelling confirmation | IC50, µM | actives 58% (n = 780) | AID 651561 | shares compounds with MPTP block | isolated mitochondria swelling, absorbance; in the data active means IC50 below about 20 µM
MPTP counter DR – active in counter-screen for permeability transition pore inhibitors | shares compounds with MPTP block | isolated mitochondria counterscreen, fluorescence read-out | IC50, µM | actives 49% (n = 780) | AID 651564; in the data active means IC50 below about 80 µM
The depositor's hits bear a star; i = inactive; . = no result given.

SMILES	V-ATPase pH	Exocytosis inh	rCAG RNA binder	Beta2AR agonist	MPTP block	T cell modulator	Rh123 counter	others
COc1ccc(-n2c(Cc3cccs3)nnc2SCC(=O)Nc2cccc3ccccc23)cc1	.	.	4	.	.	.	.
CCOC(=O)[C@]12CCCC3=C1N(CCC3)C(=O)[C@@H](CC(=O)NCc1ccc(C)o1)C2	.	.	-1	.	.	.	.
C#CCNC(=O)C[C@@H]1C[C@]2(C(=O)OCC)CCC3=C2N(CCC3)C1=O	.	.	1	.	.	.	.
CC1(C)CC(=O)C(=Cc2cn(CCC#N)nc2-c2ccc(Cl)cc2)C(=O)C1	-3	74*	-4	17	77*	402	59*
Nc1nn2c(-c3ccccc3)cc(=O)[nH]c2c1N=Nc1ccc(O)cc1	0	-6	19	-17	9	237	.
COc1ccc(C2C(C#N)=C(N)Oc3c2ccc2cccnc32)cc1OC (configuration not stated)	4	6	3	-17	-1	447	.
O=[N+]([O-])c1ccc2nc(-c3ccccc3)cc(-c3ccccc3)c2c1	2	-2	1	-6	2	450	.
CC1CCCN(CCOCCOc2ccc(Cl)cc2Br)C1 (configuration not stated)	5	15	-7	13	59*	829	1	MPTP abs DR=i;MPTP counter DR=>80
CC(=O)Nc1nc(-c2ccc(Cl)cc2)ns1	3	3	7	2	88*	273	60*
Cc1noc(NS(=O)(=O)c2ccc(NC(=O)CC(C)C)cc2)c1C	-2	-9	1	3	-1	211	.
Nc1[nH]n2c(=O)cc(-c3ccccc3)nc2c1N=Nc1ccccc1	0	0	13	-8	4	137	.
C[C@H](CO)N1C[C@H](C)[C@@H](CN(C)Cc2ccc(C(=O)O)cc2)Oc2ccc(NS(C)(=O)=O)cc2C1=O	-2	2	6	3	0	384	.
Nn1c(SCC(=O)Nc2ccc(OCc3ccccc3)cc2)nnc1-c1cc(-c2ccc(F)cc2)n[nH]1	.	.	7	.	.	.	.
Cc1cc(C)cc(NC(=S)Nc2ccc(Cl)c(Cl)c2)c1	-1	-1	6	12	103*	232	89*
COC(=O)C1CN(C2CC2)CCS(=O)(=O)N1Cc1cn(Cc2ccc(F)cc2)nn1 (configuration not stated)	.	.	-1	.	.	.	.
O=C1C2ON(c3ccccc3)C(c3ccncc3)C2C(=O)N1c1ccc(Br)cc1 (configuration not stated)	-1	-2	7	10	69*	515	22*
O=C(Nc1ccc([N+](=O)[O-])cc1)N1CCCCC1	0	1	-1	6	94*	724	93*
Cc1cc(NC(=O)c2cc3cccc([N+](=O)[O-])c3[nH]2)ccc1F	0	28	27	15	83*	342	69*
O=C(O)CCCNc1c(C(=O)Nc2ccc(Cl)cc2)cc([N+](=O)[O-])cc1[N+](=O)[O-]	0	0	26	7	88*	144	94*
CC(=O)OCC(=O)N1CCN(C(=O)C(=O)c2cccc(C(F)(F)F)c2)CC1	.	.	0	.	.	.	.
COCCN1Cc2cc(C(=O)OC)c3c(c2C1=O)c1cc(F)ccc1n3C(=O)c1ccccc1	.	.	7	.	.	.	.
COCc1cc(N2CCN(C(=O)OC(C)(C)C)C[C@@H]2C)ccc1N1CC[C@@H](O)C1	.	.	11	.	.	.	.
Cc1ccc(NC(=S)/C(C#N)=C2/Nc3ccccc3S2)cc1	4	4	92*	.	65*	.	39*
CSc1nc2c(c(=O)[nH]1)C(c1cccs1)C1=C(CCCC1=O)N2 (configuration not stated)	0	-3	1	-3	0	402	.
CCN1CCN(c2ncc(C(=O)Nc3cc(Cl)ccc3OC)c3ccccc23)CC1	-2	22	-8	19	78*	279	-11	MPTP abs DR=i;MPTP counter DR=>80
COC(=O)C1=C(C)N(Cc2ccccc2C(F)(F)F)C(=NCc2ccc(OC)cc2)NC1c1ccc(F)cc1 (configuration not stated)	.	.	8	.	.	.	.
